From ChEMBL document CHEMBL1142158, “Antibacterial activity and mechanism of action of a novel anilinouracil-fluoroquinolone hybrid compound” (Antimicrob Agents Chemother, 2007)
Values after ≈ are worked out from the molar mass of the structure shown. Active and inactive are the calls of the source. The calls are words filed in the database; no cut-off is given here.

Tests used:
[1] = Inhibition of Bacillus subtilis topoisomerase 4
[2] = Inhibition of Bacillus subtilis gyrase
[3] = system: Bacillus subtilis; assay: Antibacterial activity against Bacillus subtilis BD54; assay type: functional
[4] = system: Bacillus thuringiensis; assay: Antibacterial activity against Bacillus thuringiensis 33679; assay type: functional
[5] = system: Bacillus cereus; assay: Antibacterial activity against Bacillus cereus 4342; assay type: functional
[6] = system: Bacillus cereus; assay: Antibacterial activity against Bacillus cereus 6464; assay type: functional
[7] = system: Staphylococcus aureus; assay: Antibacterial activity against Staphylococcus aureus Smith 13709; assay type: functional
In short: (§1)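 Broth microdilution per CLSI with modified incubation. Log-phase cultures in cation-adjusted Mueller-Hinton broth, seeded at 1 x 10^5 CFU/ml. Compounds from DMSO stocks, 1% DMSO final. Incubated 37°C, 16 to 20 h, shaken. Growth read as OD600. MIC is the lowest concentration with no apparent growth. Run in quadruplicate; highest value reported.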

[8] = system: Bacillus thuringiensis; assay: Antibacterial activity against Bacillus thuringiensis 10792; assay type: functional
[9] = system: Bacillus anthracis; assay: Antibacterial activity against Bacillus anthracis Sterne; assay type: functional
[10] = system: Staphylococcus aureus; assay: Antibacterial activity against Staphylococcus aureus 25923; assay type: functional; in short: as §1
[11] = system: Staphylococcus aureus; assay: Antibacterial activity against Staphylococcus aureus 1081; assay type: functional; in short: as §1
[12] = system: Staphylococcus aureus; assay: Antibacterial activity against methicillin-resistant Staphylococcus aureus 1094; assay type: functional; in short: as §1
[13] = system: Staphylococcus aureus; assay: Antibacterial activity against methicillin-resistant Staphylococcus aureus B42876; assay type: functional; in short: as §1
[14] = system: Staphylococcus aureus; assay: Antibacterial activity against methicillin-resistant Staphylococcus aureus 1123; assay type: functional; in short: as §1
[15] = system: Staphylococcus aureus; assay: Antibacterial activity against methicillin-resistant Staphylococcus aureus 1132; assay type: functional; in short: as §1
[16] = system: Staphylococcus aureus; assay: Antibacterial activity against mupirocin-sensitive Staphylococcus aureus 2529; assay type: functional
[17] = system: Staphylococcus aureus; assay: Antibacterial activity against mupirocin-resistant Staphylococcus aureus 777; assay type: functional; in short: as §1
[18] = system: Enterococcus faecalis; assay: Antibacterial activity against Enterococcus faecalis 29212; assay type: functional; in short: as §1
[19] = system: Enterococcus faecalis; assay: Antibacterial activity against vancomycin-resistant Enterococcus faecalis 700802; assay type: functional; in short: as §1
[20] = system: Enterococcus faecalis; assay: Antibacterial activity against vancomycin-resistant Enterococcus faecalis 51575; assay type: functional; in short: as §1
[21] = system: Enterococcus faecalis; assay: Antibacterial activity against vancomycin-resistant Enterococcus faecalis 51299; assay type: functional; in short: as §1
[22] = system: Enterococcus faecium; assay: Antibacterial activity against Enterococcus faecium 19434; assay type: functional; in short: as §1
[23] = system: Enterococcus faecium; assay: Antibacterial activity against vancomycin-resistant Enterococcus faecium B42762; assay type: functional; in short: as §1
[24] = system: Enterococcus faecium; assay: Antibacterial activity against vancomycin-resistant Enterococcus faecium 1644; assay type: functional; in short: as §1
[25] = system: Enterococcus faecium; assay: Antibacterial activity against vancomycin and linezolid-resistant Enterococcus faecium F118; assay type: functional; in short: as §1
[26] = system: Streptococcus pneumoniae; assay: Antibacterial activity against Streptococcus pneumoniae 49619; assay type: functional
In short: (§2)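 Streptococci tested by CLSI broth microdilution in Mueller-Hinton broth with 5% defibrinated horse blood, log-phase inoculum at 1 x 10^5 CFU/ml. Incubated 37°C with shaking, 16 to 20 h, in 5% humidified CO2. Compounds at 1% DMSO final. MIC is the lowest concentration without growth by OD600. Quadruplicate; highest MIC reported.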

[27] = system: Streptococcus pneumoniae; assay: Antibacterial activity against penicillin-resistant Streptococcus pneumoniae 700670; assay type: functional; in short: as §2
[28] = system: Streptococcus pneumoniae; assay: Antibacterial activity against penicillin-resistant Streptococcus pneumoniae 700674; assay type: functional; in short: as §2
[29] = system: Streptococcus pneumoniae; assay: Antibacterial activity against penicillin-resistant Streptococcus pneumoniae 700671; assay type: functional; in short: as §2
[30] = system: Streptococcus pneumoniae; assay: Antibacterial activity against penicillin-resistant Streptococcus pneumoniae 700673; assay type: functional; in short: as §2
[31] = system: Streptococcus pneumoniae; assay: Antibacterial activity against penicillin-resistant Streptococcus pneumoniae 700677; assay type: functional; in short: as §2
[32] = system: Streptococcus pyogenes; assay: Antibacterial activity against Streptococcus pyogenes 12344; assay type: functional
[33] = system: Escherichia coli; assay: Antibacterial activity against Escherichia coli J53; assay type: functional
[34] = system: Escherichia coli; assay: Antibacterial activity against ciprofloxacin-resistant Escherichia coli XL1-Blue; assay type: functional; in short: as §1
[35] = system: Klebsiella pneumoniae; assay: Antibacterial activity against Klebsiella pneumoniae 5657; assay type: functional
[36] = system: Stenotrophomonas maltophilia; assay: Antibacterial activity against Stenotrophomonas maltophilia 13637; assay type: functional
[37] = system: Pseudomonas aeruginosa; assay: Antibacterial activity against Pseudomonas aeruginosa 27853; assay type: functional
[38] = system: Bacillus subtilis; assay: Inhibition of DNA synthesis in Bacillus subtilis BD54; assay type: functional, organism-based
In short: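 B. subtilis BD54 grown to log phase in C plus 50 medium; compound in DMSO added with [8-3H]adenine at time zero, at 5x or 1x MIC; samples over time. DNA = alkali-insensitive TCA-insoluble label; RNA = total TCA-insoluble minus DNA. Effect judged against diluent-control incorporation.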

[39] = system: Staphylococcus aureus; assay: Antibacterial activity against HB-EMAU-resistant Staphylococcus aureus Smith; assay type: functional; in short: as §1
[40] = system: Staphylococcus aureus; assay: Antibacterial activity against ciprofloxacin-resistant Staphylococcus aureus Smith; assay type: functional; in short: as §1
[41] = system: Staphylococcus aureus; assay: Antibacterial activity against HB-EMAU-resistant and ciprofloxacin-resistant Staphylococcus aureus Smith; assay type: functional; in short: as §1
[42] = Cytotoxicity against human MRC5 cells; assay type: cell-based
In short: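 MRC-5 human diploid fibroblasts, 4 x 10^3 cells per well, exposed to compound from DMSO stock (final 1%) in minimal essential medium with 10% fetal calf serum for 72 h at 37°C beside a DMSO-only control.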

[43] = system: Staphylococcus aureus; assay: Antibacterial activity against Staphylococcus aureus Smith in presence of 10% FCS; assay type: functional
[44] = Therapeutic index, CC50 for MRC5 cells/MIC for Staphylococcus aureus Smith; assay type: cell-based; conditions: human

CC1CN(c2c(F)cc3c(=O)c(C(=O)O)cn(C4CC4)c3c2F)CCN1 (centres undefined)
IC50 [1]: 4.2 µM | IC50 [2]: 5.6 µM | MIC [3]: 0.039 µg/mL (≈ 0.107 µM) | MIC [4]: 0.078 µg/mL (≈ 0.215 µM) | MIC [5]: 0.078 µg/mL (≈ 0.215 µM) | MIC [6]: 0.078 µg/mL (≈ 0.215 µM) | MIC [7]: 0.078 µg/mL (≈ 0.215 µM) | MIC [8]: 0.156 µg/mL (≈ 0.429 µM) | MIC [9]: 0.039 µg/mL (≈ 0.107 µM) | MIC [10]: 0.156 µg/mL (≈ 0.429 µM) | MIC [11]: 10 µg/mL (≈ 27.5 µM) | MIC [12]: 20 µg/mL (≈ 55 µM) | MIC [13]: 80 µg/mL (≈ 220 µM) | MIC [14]: 20 µg/mL (≈ 55 µM) | MIC [15]: 0.156 µg/mL (≈ 0.429 µM) | MIC [16]: 80 µg/mL (≈ 220 µM) | MIC [17]: 40 µg/mL (≈ 110 µM) | MIC [18]: 0.313 µg/mL (≈ 0.861 µM) | MIC [19]: 0.313 µg/mL (≈ 0.861 µM) | MIC [20]: 0.313 µg/mL (≈ 0.861 µM) | MIC [21]: 0.313 µg/mL (≈ 0.861 µM) | MIC [22]: 10 µg/mL (≈ 27.5 µM) | MIC [23]: 40 µg/mL (≈ 110 µM) | MIC [24]: 40 µg/mL (≈ 110 µM) | MIC [25]: 80 µg/mL (≈ 220 µM) | MIC [26]: 0.313 µg/mL (≈ 0.861 µM) | MIC [27]: 0.313 µg/mL (≈ 0.861 µM) | MIC [28]: 0.625 µg/mL (≈ 1.72 µM) | MIC [29]: 0.313 µg/mL (≈ 0.861 µM) | MIC [30]: 0.156 µg/mL (≈ 0.429 µM) | MIC [31]: 0.625 µg/mL (≈ 1.72 µM) | MIC [32]: 0.156 µg/mL (≈ 0.429 µM) | MIC [33]: 0.01 µg/mL (≈ 0.0275 µM) | MIC [34]: 40 µg/mL (≈ 110 µM) | MIC [35]: 0.156 µg/mL (≈ 0.429 µM) | MIC [36]: 0.078 µg/mL (≈ 0.215 µM) | MIC [37]: 0.313 µg/mL (≈ 0.861 µM) | Activity [38]: Active | MIC [39]: 0.078 µg/mL (≈ 0.215 µM) | MIC [40]: 5 µg/mL (≈ 13.8 µM) | MIC [41]: 5 µg/mL (≈ 13.8 µM) | CC50 [42]: > 80 µg/mL | MIC [43]: 0.078 µg/mL | selectivity ratio [44]: > 1000
